Screening results: PubChem BioAssay, SRMLSC
bCat KO growth: primary screen for growth suppressors in beta-catenin knockout HCT116 cells (colon tumor, human); HCT116 beta-catenin knockout viability, CellTiter-Glo, 60 h; hits give low values; viability, % at 10 µM; hit rate 1.5% among 140,000;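 active = viability at or under a set limit, the compound median less 4 SD, cut at about 6% in these data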;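 note: 0% = Hyamine 1622 control at 20 µM and 100% = untreated cell control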
H69AR inhibit: proliferation blockers of H69AR lung cancer cells, primary screen, cell-based, human, 86K library. AID 598, 2007. H69AR lung tumor viability, ATP luminescence, 72 h; hits give low values. hit rate 6% among 85,000. viability, % at 10 µM;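 active = viability at or below 40%; inactive = viability above 40%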;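 note: multidrug resistant small cell line overexpressing MRP-1 efflux transporter; 100% = mean luminescence of untreated control wells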
Fibroblast inh: antiproliferative effect on LL 47 fibroblasts – human, LL 47 cells, CellTiter-Glo luminescence, primary screen. LL 47 human lung fibroblast viability, ATP luminescence; hits give low values. viability, % at 10 µM. hit rate 1.1% among 85,000;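 active = viability at or below 50% in the single dose screen; inactive = viability above 50%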;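 note: compound exposure lasted 72 h before the ATP readout; 100% = median luminescence of untreated cell-only wells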
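Signal: luminescent ATP detection, CellTiter-Glo; assay system: LL 47 human lung fibroblasts; input: 1,150 cells/well; incubation: overnight cell rest, 72 h compound treatment at 37 °C; measure: % viability versus median cells-only luminescence; medium: IMEM growth medium with 15% fetal bovine serum; dosing: compound addition at 0.1% DMSO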
HUVEC inhibit: inhibitors of HUVEC proliferation, primary screen, cell-based, 384-well; CellTiter-Glo luminescence, 72 h; hits give low values; viability, % at 10 µM (by protocol); hit rate 1.1% among 86,000; AID 648, 2007;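 active = viability at or below 30%; inactive = viability above 30%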;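 note: 100% = median luminescence of DMSO-only cell control wells on each plate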
PTEN del growth: growth suppression of PTEN-null HCT116, primary screen, cell-based, CellTiter-Glo | HCT116 PTEN-null viability, 60 h; hits give low values | viability, % at 10 µM | hit rate 1.2% among 140,000;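 active = viability at or below a set limit, 4 SD under the median of all tested compounds, cut at about 3.7% in these data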;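 note: PTEN knockout HCT116 line with beta catenin targeted HCT116 as companion control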
An asterisk follows results filed as active; x = not tested or not shown. The full list was thinned out, with hits kept by preference.

SMILES	bCat KO growth	H69AR inhibit	Fibroblast inh	HUVEC inhibit	PTEN del growth
Cc1nc(Sc2nnnn2C)c2c3c(sc2n1)CCC3	23.6	22.6*	33.0*	45.5	19.9
CCCc1cc(=O)[nH]c(SCC)n1	89.4	x	96.7	89.8	105.2
S=C(NNc1ccc2ccccc2c1)NC1CCCCC1	28.6	x	x	x	34.8
O=c1oc2c(O)c(O)cc3c(=O)oc4c(O)c(O)cc1c4c23	60.5	16.4*	98.9	68.6	60.6
CN(Cc1ccccc1)C(=O)CCSc1nc(-c2ccc3c(c2)OCO3)cc(C(F)(F)F)n1	69.0	76.7	104.6	95.1	62.3
Cc1cc2nc(C)n(CCCNC(=O)Nc3ccc(C#N)cc3)c2cc1C	85.8	87.2	101.1	89.5	83.5
Cc1nn(C)cc1/C=C/C(=O)c1cccs1	66.5	38.9*	103.3	102.3	67.4
Cn1cnnc1SCc1ccc(C(=O)N=Nc2c(O)n(C)c3ccccc23)cc1	93.1	x	x	x	96.4
COc1cccc(-n2cnc3sc(C)c(C)c3c2=O)c1	89.9	x	x	x	96.8
O=C(CN1CCCC(O)C1)N1c2ccccc2Sc2ccc(C(F)(F)F)cc21 (configuration not stated)	93.8	108.7	95.1	96.7	91.3
COC(=O)/C=c1/s/c(=C(\C#N)C(=O)NCc2ccco2)n(-c2ccc(C)cc2)c1=O	89.0	99.7	104.5	95.8	96.3
COc1cc(CNC2CCCC2)cc(Cl)c1OCc1ccc(F)cc1	48.0	x	x	x	63.9
O=C(NCC1CCCO1)C1CCN(S(=O)(=O)Cc2ccccc2)CC1 (configuration not stated)	92.7	102.0	103.8	95.7	94.0
COc1cccc(-c2nc(CS(=O)(=O)CC(=O)Nc3cccc(C)c3C)c(C)o2)c1	92.8	1.5*	97.3	100.4	96.9
O=C(c1ccccc1)c1ccc(OCC(O)CN2CCOCC2)cc1 (configuration not stated)	x	83.6	108.2	98.3	x
COc1cc(N=c2ssnc2Cl)c(OC)cc1Cl	101.0	1.1*	44.0*	85.1	104.2
O=c1c2cccnc2[nH]c(=S)n1CCC1=CCCCC1	57.4	38.0*	76.7	73.9	69.4
COn1c(SCc2ccc(C)cc2C)nc2ccccc2c1=O	50.2	31.3*	93.5	88.7	46.6
O=C(O)CCCCCN1C(=O)/C(=C\c2ccncc2)SC1=S	32.3	x	x	x	34.8
O=C(O)/C=C/C(=O)NNC(=O)c1cccc(Br)c1	92.5	x	x	x	96.3
CN(C)CCCNC(=O)c1ccccn1	99.8	91.0	97.8	94.2	94.1
CCCCc1nc2sc3c(SCC(=O)NCc4ccco4)ncnc3c2c2c1CCC2	14.1	31.8*	46.7*	56.5	36.2
CCc1ccc(NC(=O)CSc2nc3n[nH]c(C)c3c(=N)n2-c2cccc(OC)c2)cc1	20.9	10.4*	60.4	64.0	29.8
NC(=O)CC[C@H](NC(=O)c1ccc(F)cc1)C(=O)OCC(=O)Nc1ccc(N2CCOCC2)cc1	93.9	x	x	x	96.0
CC(C)(C)C1CCC(C(=O)OCC(=O)N2CCOCC2)CC1 (configuration not stated)	91.3	x	x	x	93.4
SMILES	bCat KO growth	H69AR inhibit	Fibroblast inh	HUVEC inhibit	PTEN del growth
O=C(NCc1ccco1)C1CCN(C(=O)c2cc3sccc3n2Cc2ccc(Cl)cc2)CC1	5.7*	64.7	88.5	88.3	4.8
CCc1cc2c(=O)n(Cc3ccco3)c(SCc3c(C)noc3C)nc2s1	23.8	13.5*	48.7*	55.5	22.1
O=C(NNC1=C(C(=O)C(F)(F)F)CCC1)c1cccc(Cl)c1	37.3	29.4*	69.3	22.5*	37.3
COc1ccc(NC(=O)Cn2nnc(-c3ccccc3N)n2)cc1OC	96.5	78.5	95.2	92.6	95.5
Cc1ccc(S/C=C\C(=O)c2ccccc2)cc1	12.8	1.2*	70.5	28.6*	71.2
O=C(CSc1nnc(-c2cccnc2)n1-c1ccccc1)Nc1ccccc1	86.2	85.4	100.6	96.7	100.5
COc1cc(CNC2CCCC2)cc(OC)c1OC	106.8	90.3	105.2	86.9	101.7
COc1cccc(-n2nnnc2SCC(=O)Nc2ccc(C(C)=O)cc2)c1	85.2	98.7	103.6	108.5	94.2
Cc1ccc(-c2c(=O)n(OCc3ccccn3)c3ccccc3[n+]2[O-])cc1	115.4	x	x	x	103.7
CC1(C)Cc2c(c(N3CCOCC3)nc3sc4c(NCc5ccccc5)nnnc4c23)CS1	6.7	2.0*	17.6*	24.4*	3.2*
COC(=O)C1CCCN1S(=O)(=O)c1ccc2ccccc2c1 (configuration not stated)	58.0	33.2*	90.5	100.4	54.0
CCOC(=O)CSc1nc2sc3c(c2c(=O)[nH]1)CC(C)(CC)OC3 (configuration not stated)	100.7	95.4	106.5	86.0	116.5
CCOC(=O)c1c(C)[nH]c(C(=O)OCC(=O)Nc2ccc(OC)c(Cl)c2)c1C	89.6	x	x	x	94.9
Cc1[nH]c2ccccc2c1C1(O)C(=O)N(Cc2ccc3c(c2)OCO3)c2ccccc21 (configuration not stated)	12.8	13.5*	80.3	80.5	9.5
CCNc1nc(C)c2cc(Br)c(=O)n(CC)c2n1	60.9	58.3	37.0*	38.3	55.7
CCn1cc(C(=O)N[C@H](C)c2ccccc2)c(=O)c2cc(F)c(N3CCN(C)CC3)cc21	43.9	9.7*	77.6	47.1	62.0
CCOc1ccccc1NC(=O)c1cc(C(=O)c2cc(OC)ccc2O)coc1=N	72.3	x	x	x	83.8
COc1cccc(C(=O)/C=C/Nc2cc(C)ccc2O)c1	65.6	8.9*	90.6	69.4	69.7
N#CCC(=O)N/N=C/c1ccc(Sc2nc3ccccc3s2)o1	92.0	x	x	x	98.5
O=C(CCNc1cc(Cl)cc(Cl)c1)c1ccco1	12.1	83.2	100.3	90.2	55.0
CC(=O)n1cc(Nc2ccccc2C(=O)O)c2ccccc21	93.8	54.0	100.9	105.2	83.9
COc1ccc(S(=O)(=O)NCC(=O)N(CC(=O)NCC2CCCO2)c2cc(C)ccc2C)cc1 (configuration not stated)	103.9	36.7*	95.3	104.7	120.1
O=c1cc(-c2ccccc2)[nH]n1-c1nc2ccccc2[nH]1	4.5*	x	27.5*	54.2	7.8
CCN(c1cccc(C)c1)S(=O)(=O)c1ccc2c(c1)CCN2C(C)=O	39.6	28.6*	70.2	70.8	34.8
C=CCn1c(SCC(=O)Nc2sccc2C(N)=O)nc2sc(CC)cc2c1=O	70.7	39.8*	85.5	73.1	74.5
CCc1ccc(C(=O)CN2C(=O)NC(C)(CCc3ccccc3)C2=O)cc1 (configuration not stated)	83.5	x	x	x	86.4
O=C1c2ccccc2CN1CCSC(=S)N1CCOCC1	86.4	x	x	x	97.0
CCCCn1c(-c2nonc2N)nc2ccccc21	63.6	30.0*	83.9	81.8	56.5
